From article PMC4171190 (Fitoterapia, 2014) come the findings set out here.

Experiment [1] addresses alpha7 nAChR (Rattus norvegicus, UniProt Q05941). The experiment can be described thus: [3H]-MLA displacement from rat hippocampal membranes. The format is binding.
Experiment [2] concerns LPS stimulated BV2 microglia. Nature of the experiment: Inhibition of TNF-alpha release from LPS stimulated BV2 microglia. The format is cell-based, murine. The settings on record: flavonoid alone; 10μg/ml LPS 24h. In short, it runs like this: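 Murine BV2 cells seeded at 5×10^5 cells/well in 24-well plates, adhered overnight, then given 1h serum-free pretreatment with test compound (±10μM MLA or 1μM nicotine) before 10μg/ml LPS for 24h. Supernatants frozen, then assayed by mouse TNF-alpha ELISA. Release expressed as % of LPS alone, normalised to resazurin viability when groups differed. Sigmoidal fits, fixed vs variable slope compared by F-test.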

The subject of experiment [3] is LPS stimulated BV2 microglia. Nature of the experiment: Inhibition of NO release from LPS stimulated BV2 microglia. Type of experiment: cell-based, murine. In short, it runs like this:
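BV2 murine microglia (DMEM/F-12, 10% FBS, 37°C, 5% CO2) trypsinised, seeded 5×10^5 cells/well in 24-well plates, adhered overnight. Pretreated 1h serum-free with test compound (±10μM MLA or 1μM nicotine), then 10μg/ml LPS for 24h. Supernatant nitrite read immediately by Griess, A550, against NaNO2 standard. Expressed as % of LPS alone; sigmoidal fits, fixed vs variable slope compared by F-test.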

The target of experiment [4] is nicotinic binding sites on BV2 membranes. Nature of the experiment: [3H]-epibatidine saturation binding on BV2 membranes. On the set-up: species or system murine. Conditions: read-out: Kd, saturation binding; BV2 microglia membranes.
[5] abbreviates: IC50 [3H]-MLA displacement, rat hippocampal membranes, 2nM [3H]-MLA.
[6] abbreviates: pIC50 [3H]-MLA displacement, rat hippocampal membranes, 2nM [3H]-MLA.

Molecules are shown by their SMILES. Like-named read-outs stand apart in the source and are kept apart here. Marks after values point to notes of the source that are not given here.

alpha7 nAChR, sequence (Q05941 23-502): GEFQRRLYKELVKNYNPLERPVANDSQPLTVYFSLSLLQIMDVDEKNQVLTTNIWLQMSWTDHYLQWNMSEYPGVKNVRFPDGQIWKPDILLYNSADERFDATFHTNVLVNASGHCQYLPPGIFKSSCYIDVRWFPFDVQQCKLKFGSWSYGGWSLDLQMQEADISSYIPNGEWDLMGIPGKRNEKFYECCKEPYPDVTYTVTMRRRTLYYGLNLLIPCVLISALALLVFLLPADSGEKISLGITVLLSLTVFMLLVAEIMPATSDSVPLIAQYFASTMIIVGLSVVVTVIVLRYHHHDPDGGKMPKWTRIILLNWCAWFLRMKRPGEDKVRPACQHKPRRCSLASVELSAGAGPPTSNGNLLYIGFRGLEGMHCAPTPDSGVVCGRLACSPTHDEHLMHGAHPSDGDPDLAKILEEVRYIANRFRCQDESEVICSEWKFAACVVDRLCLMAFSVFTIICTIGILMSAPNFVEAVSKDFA

One may read the IC50 as the concentration that inhibits the measured activity by half. Regarding `O=c1c(O[C@@H]2O[C@H](CO)[C@@H](O)[C@H](O)[C@H]2O)c(-c2ccc(O)cc2)oc2cc(O)cc(O)c12` [Astragalin], the IC50 in experiment [1] (setting [5]) stood at 496 µM.
Regarding `O=c1cc(-c2ccccc2)oc2cc(O)c(O)c(O)c12` [Baicalein], the half-maximal inhibitory concentration (IC50) in experiment [1] (setting [5]) was 66.1 µM.
Same read-out and setting: to `O=c1c(-c2ccc(O)cc2)coc2cc(O[C@@H]3O[C@H](CO)[C@@H](O)[C@H](O)[C@H]3O)ccc12` [Daidzin] belongs 120 µM.
Consider `O=c1c(O[C@@H]2O[C@H](CO)[C@@H](O)[C@H](O)[C@H]2O)c(-c2ccc(O)c(O)c2)oc2cc(O)cc(O)c12` [Isoquercitrin], for which the IC50 in experiment [1] (setting [6]) was 21.5 µM.
On to `COc1cc(-c2oc3cc(O)cc(O)c3c(=O)c2O)ccc1O` [Isorhamnetin], for which the results for the IC50 in experiment [1] (setting [5]) and in experiment [1] (setting [6]) were 46.5 µM and 46.6 µM, respectively.
As to `COc1cc(-c2[o+]c3cc(O)cc(O)c3cc2O)cc(OC)c1O` [Malvidin], the IC50 in experiment [1] stood at 90 µM.
As for `COc1cc(-c2[o+]c3cc(O)cc(O)c3cc2O[C@@H]2O[C@H](CO)[C@@H](O)[C@H](O)[C@H]2O)cc(O)c1O` [Petunidin-3-glucoside], the “pIC50 [3H]-MLA displacement” value in experiment [1] (rat hippocampal membranes, 2nM [3H]-MLA) is given as 2.464 ± 0.95. Further, the IC50 in experiment [1] (read-out: IC50 [3H]-MLA displacement, rat hippocampal membranes, 2nM [3H]-MLA) was found to be 3430 µM.
As for `O=c1c(O)c(-c2ccc(O)c(O)c2)oc2cc(O)c(O)c(O)c12` [Quercetagetin], the IC50 in experiment [1] was 14.3 µM.
Turning to `O=c1c(O)c(-c2ccc(O)c(O)c2)oc2cc(O)cc(O)c12` [Quercetin], the results for the IC50 in experiment [1] (setting [5]) and in experiment [1] (setting [6]) were 11.4 µM and 11.5 µM, respectively.
Regarding `COc1cc(O)c2c(=O)c(O)c(-c3ccc(O)c(O)c3)oc2c1` [Rhamnetin], the IC50 in experiment [1] (setting [6]) was 1.11 µM. The “Hill slope, inhibition of TNF-alpha release” value in experiment [2] is listed as -3.5 ± 4.1.
With `COc1cc(O)c2c(c1)O[C@H](c1ccc(O)cc1)CC2=O` [Sakuranetin], the “effect of added MLA on anti-inflammatory properties (NO and TNF-alpha release)” value in experiment [3] (addition of MLA, LPS stimulated BV2) was “no effect”. Besides, in experiment [3] (flavonoid alone, 10μg/ml LPS 24h), the “Hill slope, inhibition of NO release” value is reported as -1.0 ^**. Moreover, the “Hill slope, inhibition of TNF-alpha release” value in experiment [2] is recorded as -1.0 ^**.
`O=c1c(O)c(-c2ccc(O[C@@H]3O[C@H](CO)[C@@H](O)[C@H](O)[C@H]3O)c(O)c2)oc2cc(O)cc(O)c12` [Spiraeoside]: the IC50 in experiment [1] (setting [5]) stood at 8.35 µM.
Still for that read-out and setting: to `COc1ccc(-c2oc3cc(O)cc(O)c3c(=O)c2O)cc1O` [Tamarixetin] belongs 238 µM.
`Clc1ccc(C2CC3CCC2N3)cn1` (centres unmarked) [[^3H]-epibatidine]: the Kd in experiment [4] came out at 0.0065 µM.
For the molecule `CN1CCC[C@H]1c1cccnc1` [nicotine, (-)-nicotine], the “effect alone on LPS induced release of inflammatory mediators” value in experiment [3] (1μM, alone) is on record as “no effect alone”. The “effect of mecamylamine on inhibition of NO release” value in experiment [3] (10μM mecamylamine) was “blocked”. Moreover, the “maximal inhibition of LPS elicited release of NO” value in experiment [3] (1h pretreatment, 10μg/ml LPS 24h) is listed as ~20%.
